ChEMBL document CHEMBL1687824, “Overexpression of patA and patB, which encode ABC transporters, is associated with fluoroquinolone resistance in clinical isolates of Streptococcus pneumoniae” (2011)
Converted amounts (≈) assume the structure as drawn.

How the values were obtained:
Type in all cases: functional
Streptococcus pneumoniae [1] = experiment: Antibacterial activity against Streptococcus pneumoniae M308 overexpressing patA, patB and inactivated patB with single mutation by standardized agar doubling dilution method
Procedure, shortened: (§1)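 MICs determined by BSAC standardized agar doubling dilution. Strains were grown in brain heart infusion broth for 24 h at 37°C in 5% CO2. Inhibitor arms had reserpine at 20 μg/ml or sodium orthovanadate at 50 μM in the agar. Mutants were made by transforming magellan2 insertion amplimers into clinical isolates and selecting on spectinomycin 100 mg/liter, with a no-DNA spontaneous-mutation control.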

Streptococcus pneumoniae [2] = experiment: Antibacterial activity against fluoroquinolone, dye-resistant Streptococcus pneumoniae M297 overexpressing patA, patB by standardized agar doubling dilution method in presence of 50 uM sodium orthovanadate efflux pump inhibitor
Procedure, shortened: (§2)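 MIC by agar doubling dilution following BSAC guidelines. Strains grown in brain heart infusion broth 24 h at 37°C in 5% CO2. Where an efflux pump inhibitor applies, MIC redetermined with reserpine at 20 μg/ml or sodium orthovanadate at 50 μM. Synergy taken as a fall in MIC of ≥2 dilutions with inhibitor present. Dye resistance defined relative to R6 (both dyes ≥2 dilutions higher).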

Streptococcus pneumoniae [3] = experiment: Antibacterial activity against Streptococcus pneumoniae M302 overexpressing patA, patB and inactivated patA with single mutation by standardized agar doubling dilution method in presence of 50 uM sodium orthovanadate efflux pump inhibitor; procedure, shortened: as §1
Streptococcus pneumoniae [4] = experiment: Antibacterial activity against fluoroquinolone-resistant Streptococcus pneumoniae M97 FQ-R overexpressing patA, patB by standardized agar doubling dilution method in presence of 50 uM sodium orthovanadate efflux pump inhibitor
Procedure, shortened: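 MIC by agar doubling dilution per BSAC guidelines; strains pregrown in brain heart infusion broth 24 h, 37°C, 5% CO2. MICs measured alone and with efflux pump inhibitors reserpine (20 μg/ml) or sodium orthovanadate (50 μM); synergy defined as ≥2-dilution MIC reduction in presence of inhibitor.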

Streptococcus pneumoniae [5] = experiment: Antibacterial activity against Streptococcus pneumoniae M298 overexpressing patA, patB and inactivated patA with single mutation by standardized agar doubling dilution method in presence of 20 ug/ml reserpine efflux pump inhibitor; procedure, shortened: as §1
Streptococcus pneumoniae [6] = experiment: Antibacterial activity against fluoroquinolone, dye-resistant Streptococcus pneumoniae M74 overexpressing patA, patB by standardized agar doubling dilution method; procedure, shortened: as §2
Streptococcus pneumoniae [7] = experiment: Antibacterial activity against fluoroquinolone, dye-resistant Streptococcus pneumoniae M74 overexpressing patA, patB by standardized agar doubling dilution method in presence of 20 ug/ml reserpine efflux pump inhibitor; procedure, shortened: as §2
Streptococcus pneumoniae [8] = experiment: Antibacterial activity against Streptococcus pneumoniae M305 overexpressing patA, patB and inactivated patB with single mutation by standardized agar doubling dilution method in presence of 20 ug/ml reserpine efflux pump inhibitor; procedure, shortened: as §1
Streptococcus pneumoniae [9] = experiment: Antibacterial activity against fluoroquinolone-resistant Streptococcus pneumoniae M83 FQ-R overexpressing patA, patB by standardized agar doubling dilution method
Procedure, shortened: (§3)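 Clinical S. pneumoniae isolates grown in BHI broth 24 h at 37°C in 5% CO2. MICs by agar doubling dilution per BSAC guidelines, alone or with efflux inhibitor reserpine (20 μg/ml) or sodium orthovanadate (50 μM). Synergy defined as ≥2-dilution MIC reduction in presence of inhibitor.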

Streptococcus pneumoniae [10] = experiment: Antibacterial activity against fluoroquinolone, dye-resistant Streptococcus pneumoniae M50 overexpressing patA, patB by standardized agar doubling dilution method; procedure, shortened: as §2
Streptococcus pneumoniae [11] = experiment: Antibacterial activity against fluoroquinolone, dye-resistant Streptococcus pneumoniae M87 overexpressing patA, patB by standardized agar doubling dilution method in presence of 20 ug/ml reserpine efflux pump inhibitor; procedure, shortened: as §2
Streptococcus pneumoniae [12] = experiment: Antibacterial activity against wild type Streptococcus pneumoniae M3 NCTC 7466 type 2 by standardized agar doubling dilution method; procedure, shortened: as §2
Streptococcus pneumoniae [13] = experiment: Antibacterial activity against Streptococcus pneumoniae M307 overexpressing patA, patB and inactivated patB with single mutation by standardized agar doubling dilution method in presence of 20 ug/ml reserpine efflux pump inhibitor; procedure, shortened: as §1
Streptococcus pneumoniae [14] = experiment: Antibacterial activity against Streptococcus pneumoniae M304 overexpressing patA, patB and inactivated patA with single mutation by standardized agar doubling dilution method in presence of 20 ug/ml reserpine efflux pump inhibitor; procedure, shortened: as §1
Streptococcus pneumoniae [15] = experiment: Antibacterial activity against Streptococcus pneumoniae M46A overexpressing patA, patB and inactivated patA with single mutation by standardized agar doubling dilution method in presence of 20 ug/ml reserpine efflux pump inhibitor
Procedure, shortened: (§4)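 MICs were determined by BSAC agar doubling dilution in the presence of reserpine at 20 μg/ml. Strains were grown in BHI broth for 24 h at 37°C in 5% CO2, with R6 as control. Synergy was defined as an MIC drop of ≥2 dilutions with the inhibitor.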

Streptococcus pneumoniae [16] = experiment: Antibacterial activity against dye-resistant Streptococcus pneumoniae by standardized agar doubling dilution method in presence of 50 uM sodium orthovanadate efflux pump inhibitor; procedure, shortened: as §2
Streptococcus pneumoniae [17] = experiment: Antibacterial activity against Streptococcus pneumoniae M305 overexpressing patA, patB and inactivated patB with single mutation by standardized agar doubling dilution method in presence of 50 uM sodium orthovanadate efflux pump inhibitor; procedure, shortened: as §1
Streptococcus pneumoniae [18] = experiment: Antibacterial activity against Streptococcus pneumoniae M316 overexpressing patA, patB and inactivated patA with single mutation by standardized agar doubling dilution method in presence of 20 ug/ml reserpine efflux pump inhibitor; procedure, shortened: as §4
Streptococcus pneumoniae [19] = experiment: Antibacterial activity against Streptococcus pneumoniae M298 overexpressing patA, patB and inactivated patA with single mutation by standardized agar doubling dilution method; procedure, shortened: as §1
Streptococcus pneumoniae [20] = experiment: Antibacterial activity against wild type Streptococcus pneumoniae R6 by standardized agar doubling dilution method in presence of 50 uM sodium orthovanadate efflux pump inhibitor; procedure, shortened: as §2
Streptococcus pneumoniae [21] = experiment: Antibacterial activity against Streptococcus pneumoniae M86B overexpressing patA, patB and inactivated patB with single mutation by standardized agar doubling dilution method
Procedure, shortened: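 MICs were determined by agar doubling dilution following BSAC guidelines, with no efflux inhibitor. Strains were grown in brain heart infusion broth for 24 h at 37°C in 5% CO2. Species identity was confirmed by Gram stain, optochin sensitivity and capsule test. Control strain R6 was tested alongside.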

Streptococcus pneumoniae [22] = experiment: Antibacterial activity against fluoroquinolone-resistant Streptococcus pneumoniae M98 FQ-R overexpressing patA, patB by standardized agar doubling dilution method; procedure, shortened: as §3
Streptococcus pneumoniae [23] = experiment: Antibacterial activity against Streptococcus pneumoniae M319 overexpressing patA, patB and inactivated patB with single mutation by standardized agar doubling dilution method in presence of 50 uM sodium orthovanadate efflux pump inhibitor
Procedure, shortened: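 MICs were determined by BSAC agar doubling dilution in the presence of sodium orthovanadate at 50 μM. Cultures were grown in BHI broth for 24 h at 37°C in 5% CO2, with R6 as control. Synergy was defined as an MIC reduction of ≥2 dilutions with the inhibitor present.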

Streptococcus pneumoniae [24] = experiment: Antibacterial activity against fluoroquinolone, dye-resistant Streptococcus pneumoniae M45 overexpressing patA, patB by standardized agar doubling dilution method; procedure, shortened: as §2
Streptococcus pneumoniae [25] = experiment: Antibacterial activity against fluoroquinolone, dye-resistant Streptococcus pneumoniae M297 overexpressing patA, patB by standardized agar doubling dilution method; procedure, shortened: as §2
Streptococcus pneumoniae [26] = experiment: Antibacterial activity against Streptococcus pneumoniae M300 overexpressing patA, patB and inactivated patA with single mutation by standardized agar doubling dilution method; procedure, shortened: as §1
Streptococcus pneumoniae [27] = experiment: Antibacterial activity against Streptococcus pneumoniae M314 overexpressing patA, patB and inactivated patA with single mutation by standardized agar doubling dilution method in presence of 50 uM sodium orthovanadate efflux pump inhibitor; procedure, shortened: as §1
Streptococcus pneumoniae [28] = experiment: Antibacterial activity against Streptococcus pneumoniae M314 overexpressing patA, patB and inactivated patA with single mutation by standardized agar doubling dilution method in presence of 20 ug/ml reserpine efflux pump inhibitor; procedure, shortened: as §1

O=C(O)c1cn(C2CC2)c2cc(N3CCNCC3)c(F)cc2c1=O [CIPROFLOXACIN]
MIC (Streptococcus pneumoniae [1]): 2 mg/L (≈ 6.04 µM)
MIC (Streptococcus pneumoniae [2]): 8 mg/L
MIC (Streptococcus pneumoniae [3]): 4 mg/L
MIC (Streptococcus pneumoniae [4]): 8 mg/L
MIC (Streptococcus pneumoniae [5]): 8 mg/L
MIC (Streptococcus pneumoniae [6]): 64 mg/L (≈ 193 µM)
MIC (Streptococcus pneumoniae [7]): 32 mg/L
MIC (Streptococcus pneumoniae [8]): 8 mg/L
MIC (Streptococcus pneumoniae [9]): 64 mg/L (≈ 193 µM)
MIC (Streptococcus pneumoniae [10]): 64 mg/L (≈ 193 µM)
MIC (Streptococcus pneumoniae [11]): 8 mg/L
MIC (Streptococcus pneumoniae [12]): 1 mg/L (≈ 3.02 µM)
MIC (Streptococcus pneumoniae [13]): 8 mg/L
MIC (Streptococcus pneumoniae [14]): 1 mg/L
MIC (Streptococcus pneumoniae [15]): 0.12 mg/L
MIC90 (Streptococcus pneumoniae [16]): 0.5 mg/L
MIC (Streptococcus pneumoniae [17]): 8 mg/L
MIC (Streptococcus pneumoniae [18]): 8 mg/L
MIC (Streptococcus pneumoniae [19]): 8 mg/L (≈ 24.1 µM)
MIC (Streptococcus pneumoniae [20]): 0.1 mg/L
MIC (Streptococcus pneumoniae [21]): 1 mg/L (≈ 3.02 µM)
MIC (Streptococcus pneumoniae [22]): 32 mg/L (≈ 96.6 µM)
MIC (Streptococcus pneumoniae [23]): 16 mg/L
MIC (Streptococcus pneumoniae [24]): 4 mg/L (≈ 12.1 µM)
MIC (Streptococcus pneumoniae [25]): 8 mg/L (≈ 24.1 µM)
MIC (Streptococcus pneumoniae [26]): 2 mg/L (≈ 6.04 µM)
MIC (Streptococcus pneumoniae [27]): 8 mg/L
MIC (Streptococcus pneumoniae [28]): 8 mg/L

CC[n+]1c(-c2ccccc2)c2cc(N)ccc2c2ccc(N)cc21.[Br-] [HOMIDIUM BROMIDE]
MIC (Streptococcus pneumoniae [1]): 0.25 mg/L
MIC (Streptococcus pneumoniae [2]): 1 mg/L
MIC (Streptococcus pneumoniae [3]): 0.5 mg/L
MIC (Streptococcus pneumoniae [4]): 1 mg/L
MIC (Streptococcus pneumoniae [5]): 0.5 mg/L
MIC (Streptococcus pneumoniae [6]): 4 mg/L
MIC (Streptococcus pneumoniae [7]): 0.5 mg/L
MIC (Streptococcus pneumoniae [8]): 0.5 mg/L
MIC (Streptococcus pneumoniae [9]): 8 mg/L
MIC (Streptococcus pneumoniae [10]): 4 mg/L
MIC (Streptococcus pneumoniae [11]): 0.5 mg/L
MIC (Streptococcus pneumoniae [12]): 2 mg/L
MIC (Streptococcus pneumoniae [13]): 0.5 mg/L
MIC (Streptococcus pneumoniae [14]): 0.5 mg/L
MIC (Streptococcus pneumoniae [15]): 0.5 mg/L
MIC (Streptococcus pneumoniae [16]): 1 mg/L
MIC90 (Streptococcus pneumoniae [16]): 1 mg/L
MIC (Streptococcus pneumoniae [17]): 0.25 mg/L
MIC (Streptococcus pneumoniae [18]): 0.5 mg/L
MIC (Streptococcus pneumoniae [19]): 0.5 mg/L
MIC (Streptococcus pneumoniae [20]): 0.1 mg/L
MIC (Streptococcus pneumoniae [21]): 0.5 mg/L
MIC (Streptococcus pneumoniae [22]): 4 mg/L
MIC (Streptococcus pneumoniae [23]): 0.5 mg/L
MIC (Streptococcus pneumoniae [24]): 4 mg/L
MIC (Streptococcus pneumoniae [25]): 8 mg/L
MIC (Streptococcus pneumoniae [26]): 0.5 mg/L
MIC (Streptococcus pneumoniae [27]): 0.5 mg/L
MIC (Streptococcus pneumoniae [28]): 0.5 mg/L
